ChEMBL document CHEMBL2321690, “New betulinic acid derivatives for bevirimat-resistant human immunodeficiency virus type-1” (J Med Chem, 2013)
Calls of active or inactive are those of the source. The calls are words filed in the database; no cut-off is given here.

Assays:
[1] = test system: Human immunodeficiency virus 1; test: Potency index, ratio of bevirimat IC50 to compound IC50 for 0.001 MOI bevirimat-resistant Human immunodeficiency virus 1 NL4-3 harboring gag V370A mutant infected in human MT4 cells; type: functional
COS = test: (§1) Inhibition of wild type Human immunodeficiency virus 1 NL4-3 envelope glycoprotein gp160-mediated cell-cell fusion between virus-infected monkey COS cells to human TZM-bl cells after 24 hrs by luciferase reporter gene assay; type: cell-based
Procedure, shortened: (§2)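 COS cells (1 × 10^6 cells/mL) electroporated (950 µF, 150 V) with vector expressing NL4-3 Env and tat, then cultured one day. Mixed with TZM-bl cells with inhibitor over a 1–10000 nM range. Luciferase (RLU) in fused cells read 24 h after mixing, expressed as % of no-compound fusion. Points are mean ± SD of three tests.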

[2] = test system: Human immunodeficiency virus 1; test: Antiviral activity against bevirimat-resistant Human immunodeficiency virus 1 NL4-3 harboring gag V362I mutant infected in human 293T cells assessed as inhibition of CA-SP1 cleavage measured 2 days post infection by Western blotting analysis; type: functional, organism-based
Procedure, shortened: (§3)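 Provirus plasmids (pNL4-3/V370A, pNL4-3/V362I, with pNL4-3 alongside) transfected into 293T cells, and virus produced in presence of compound. Supernatant virus harvested two days after transfection. Western blot with anti-p24 monoclonal antibody (183-H12-5C) to detect accumulation of CA-SP1 (p25), indicating inhibited CA-SP1 cleavage.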

[3] = test system: Human immunodeficiency virus 1; test: Antiviral activity against bevirimat-resistant Human immunodeficiency virus 1 NL4-3 harboring gag V370A mutant infected in human 293T cells assessed as inhibition of CA-SP1 cleavage measured 2 days post infection by Western blotting analysis; type: functional, organism-based; procedure, shortened: as §3
[4] = test system: Human immunodeficiency virus 1; test: Antiviral activity against 0.001 MOI bevirimat-resistant Human immunodeficiency virus 1 NL4-3 harboring gag V362I mutant infected in human MT4 cells assessed as inhibition of viral replication measured 4 days post infection by ELISA; type: functional, organism-based; conditions: Human immunodeficiency virus 1, NL4-3, MT4, 96 h
Procedure, shortened: (§4)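 Mutations introduced into pNL4-3 by site-directed mutagenesis. MT4 cells infected with wild-type NL4-3 or resistant variant at 0.001 TCID50/cell in presence of graded compound concentrations. Supernatant p24 measured by ELISA on day 4 post-infection. IC50 is the concentration reducing p24 by 50%, reported as mean ± SD with the number of tests given per value.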

[5] = test system: Human immunodeficiency virus 1; test: Antiviral activity against 0.001 MOI bevirimat-resistant Human immunodeficiency virus 1 NL4-3 harboring gag T371 deletion mutant infected in human MT4 cells assessed as inhibition of viral replication measured 4 days post infection by ELISA; type: functional, organism-based; conditions: Human immunodeficiency virus 1, NL4-3, MT4, 96 h; procedure, shortened: as §4
[6] = test system: Human immunodeficiency virus 1; test: Antiviral activity against 0.001 MOI bevirimat-resistant Human immunodeficiency virus 1 NL4-3 harboring gag V370 deletion mutant infected in human MT4 cells assessed as inhibition of viral replication measured 4 days post infection by ELISA; type: functional, organism-based; conditions: Human immunodeficiency virus 1, NL4-3, MT4, 96 h; procedure, shortened: as §4
MT4 = test: Cytotoxicity against human MT4 cells for 4 days; type: cell-based; conditions: mt4, 96 h
Procedure, shortened: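 MT4 cells cultured with various compound concentrations for 4 days. Viability read by a CytoTox-Glo luminescent cytotoxicity assay. CC50 is the concentration reducing viable cells by 50%.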

[7] = test system: Human immunodeficiency virus 1; test: Antiviral activity against 0.001 MOI bevirimat-resistant Human immunodeficiency virus 1 NL4-3 harboring gag V370A mutant infected in human MT4 cells assessed as inhibition of viral replication measured 4 days post infection by ELISA; type: functional, organism-based; conditions: Human immunodeficiency virus 1, NL4-3, MT4, 96 h; procedure, shortened: as §4
[8] = test system: Human immunodeficiency virus 1; test: Antiviral activity against 0.001 MOI wild type Human immunodeficiency virus 1 NL4-3 infected in human MT4 cells assessed as inhibition of viral replication measured 4 days post infection by ELISA; type: functional, organism-based; conditions: Human immunodeficiency virus 1, NL4-3, MT4, 96 h; procedure, shortened: as §4
[9] = as §1; type: cell-based; conditions: Human immunodeficiency virus 1, NL4-3, COS; procedure, shortened: as §2
[10] = test system: Human immunodeficiency virus 1; test: Antiviral activity against wild type Human immunodeficiency virus 1 NL4-3 infected in human 293T cells assessed as inhibition of CA-SP1 cleavage measured 2 days post infection by Western blotting analysis; type: functional, organism-based
Procedure, shortened: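 293T cells transfected with pNL4-3 proviral plasmid and cultured with compounds. Culture supernatant collected 2 days after transfection. Western blot with anti-p24 monoclonal antibody (hybridoma 183-H12-5C) detected CA-SP1 (p25) accumulation, taken as the measure of blocked CA-SP1 cleavage.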

Compound | Ratio IC50 [1] | inhibition (COS) | inhibition [2] | inhibition [3] | IC50 [4] [µM] | IC50 [5] [µM] | IC50 [6] [µM] | CC50 (MT4) [µM] | IC50 [7] [µM] | IC50 [8] [µM] | IC50 [9] [µM] | inhibition [10]
C=C(C)[C@@H]1CC[C@]2(C(=O)NCCCCCCCCC(=O)N[C@@H](CCC(N)=O)C(=O)OC)CC[C@]3(C)[C@H](CC[C@@H]4[C@@]5(C)CC[C@H](OC(=O)CC(C)(C)C(=O)O)C(C)(C)[C@@H]5CC[C@]43C)[C@@H]12 | 20 | inactive | Active | Active | 0.016 | 0.067 | 0.32 | > 10 | 0.16 | 0.009 |  | 
C=C(C)[C@@H]1CC[C@]2(C(=O)NCCCCCCCNC(C)=O)CC[C@]3(C)[C@H](CC[C@@H]4[C@@]5(C)CC[C@H](O)C(C)(C)[C@@H]5CC[C@]43C)[C@@H]12 |  |  |  |  |  |  |  |  |  |  | 0.042 | 
C=C(C)[C@@H]1CC[C@]2(C(=O)O)CC[C@]3(C)[C@H](CC[C@@H]4[C@@]5(C)CC[C@H](OC(=O)CC(C)(C)C(=O)O)C(C)(C)[C@@H]5CC[C@]43C)[C@@H]12 [BEVIRIMAT] |  | inactive |  | inactive | > 6.8 | > 6.8 | > 6.8 | > 10 | > 5 | 0.076 |  | Active
